Data on six compounds can be found in ChEMBL document CHEMBL3621139, “NO-Donor Dihydroartemisinin Derivatives as Multitarget Agents for the Treatment of Cerebral Malaria” (J Med Chem, 2015).

The source made the active and inactive calls.

Assay [1] has as its system Plasmodium berghei. As to the kind of experiment: Antimalarial activity against Plasmodium berghei ANKA infected in C57BL/6 mouse experimental cerebral model assessed as mouse survival rate at 25 mg/kg, ip qd for 5 days. It counts as functional. An outline of the steps:
(§1)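 P. berghei ANKA-infected mice left to develop clinical cerebral signs, then treated once hypothermic (rectal temperature 30–36 °C); parasitemia checked but not a treatment criterion. Read-out is survival, compared by log-rank test; 24 h survival also recorded. […] only the subgroup treated above 32 °C body temperature.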

Assay [2] relates to Plasmodium berghei. As to the kind of experiment: Antiplasmodial activity against Plasmodium berghei ANKA early trophozoite stage by parasite LDH assay. It counts as functional, organism-based.
In assay [3] the test system is Plasmodium berghei. As to the kind of experiment: Antimalarial activity against Plasmodium berghei ANKA infected in C57BL/6 mouse experimental cerebral model with body temperature >32 deg C assessed as mouse survival rate at 25 mg/kg, ip qd for 5 days. Type of assay: functional. An outline of the steps: as §1
Assay [4] relates to Plasmodium berghei. As to the kind of experiment: Antimalarial activity against Plasmodium berghei ANKA infected in C57BL/6 mouse experimental cerebral model assessed as mouse survival rate at 25 mg/kg, ip qd for 5 days measured after 24 hrs. Type of assay: functional. An outline of the steps: as §1
In assay [5] the test system is Plasmodium berghei. As to the kind of experiment: Antimalarial activity against Plasmodium berghei ANKA infected in C57BL/6 mouse experimental cerebral model assessed as mouse survival rate at 57 mg/kg, ip qd for 5 days measured after 24 hrs. Type of assay: functional. An outline of the steps: as §1
Assay [6] has as its system Plasmodium berghei. As to the kind of experiment: Antiplasmodial activity against Plasmodium berghei ANKA infected in C57BL/6 mouse assessed as reduction in paresitemia at 1.4 umol, ip qd for 5 days measured after 24 hrs by giemsa staining based microscpic analysis. It counts as functional. A digest of the protocol: (§2)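 C57BL/6 mice infected with P. berghei ANKA and treated from day 5 of infection at 5–15% parasitemia, before neurological signs. Dosing 1.4 μmol ip once daily for 5 days; parasitemia checked every 24 h. Value given as % of pre-treatment parasitemia (set as 100%), read 24 h after the first dose or 24 h after the fifth.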

In assay [7] the test system is Plasmodium berghei. As to the kind of experiment: Antiplasmodial activity against Plasmodium berghei ANKA infected in C57BL/6 mouse assessed as reduction in paresitemia at 1.4 umol, ip qd for 5 days measured after 5 days by giemsa staining based microscpic analysis. Type of assay: functional, organism-based. An outline of the steps: as §2
Assay [8] deals with Plasmodium berghei. As to the kind of experiment: Antimalarial activity against Plasmodium berghei ANKA infected in C57BL/6 mouse experimental cerebral model with body temperature >32 deg C assessed as mouse survival rate at 57 mg/kg, ip qd for 5 days. It counts as functional. An outline of the steps:
as §1

The subject of assay [9] is Plasmodium berghei. As to the kind of experiment: Antimalarial activity against Plasmodium berghei ANKA infected in C57BL/6 mouse experimental cerebral model assessed as mouse survival rate at 57 mg/kg, ip qd for 5 days. It counts as functional. A digest of the protocol:
as §1

Assay [10] has as its system Aorta. As to the kind of experiment: Vasodilatory activity in Wistar rat endothelium-denuded thoracic aorta assessed as reduction in phenylephrine-induced contraction. It counts as functional, tissue-based. A digest of the protocol:
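Endothelium-denuded aortic strips equilibrated 120 min, contracted with L-phenylephrine (1 μM), then given cumulative concentrations of vasodilator. EC50 is the mean ± SEM of at least three experiments.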

Assay [11] concerns Aorta. As to the kind of experiment: Vasodilatory activity in Wistar rat endothelium-denuded thoracic aorta assessed as reduction in phenylephrine-induced contraction in presence 1 uM sGC inhibitor ODQ. It counts as functional, tissue-based. A digest of the protocol: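 Denuded aortic strips equilibrated 120 min, with ODQ 1 μM added to the bath 5 min before L-phenylephrine (1 μM) contraction. Cumulative vasodilator concentrations then added. EC50 is the mean ± SEM of at least three experiments, in a separate series.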

Broadly, the IC50 is the concentration needed to halve the response being measured. Read a low IC50 as inhibition by little substance. As a reminder, the EC50 is the concentration at which the effect is half-maximal.

`CO[C@H]1O[C@@H]2O[C@@]3(C)CC[C@H]4[C@H](C)CC[C@@H]([C@H]1C)[C@@]24OO3` [ARTEMETHER]: the Activity with Plasmodium berghei [1] stood at 27.5%; in the assay with Plasmodium berghei [3], 33.3%; with Plasmodium berghei [4], 48%. In addition, in the assay with Plasmodium berghei [2], the concentration for half-maximal inhibition (IC50) is 0.003 µM.
As to `C[C@H]1[C@@H](OCCN(C)Cc2no[n+]([O-])c2C(N)=O)O[C@@H]2O[C@@]3(C)CC[C@H]4[C@H](C)CC[C@@H]1[C@@]24OO3`, the Activity was 77% in the assay with Plasmodium berghei [5], 63.6% in the assay on Plasmodium berghei [8], 51.6% in the assay with Plasmodium berghei [9] and “Dose-dependent effect” with Aorta [10]. In addition, the “inhibition (INH)” value in the assay with Plasmodium berghei [6] was found to be 95%. Besides, the outcome in the assay with Plasmodium berghei [7] was Active. In the assay on Plasmodium berghei [2], this compound came in with an IC50 of 0.016 µM. Moreover, the figures for the EC50 in the assay with Aorta [10] and with Aorta [11] were 1.4 µM and 12 µM, respectively.
As for `C[C@H]1[C@@H](OCCN(C)Cc2no[n+]([O-])c2S(=O)(=O)c2ccccc2)O[C@@H]2O[C@@]3(C)CC[C@H]4[C@H](C)CC[C@@H]1[C@@]24OO3`, the “inhibition (INH)” value with Plasmodium berghei [6] worked out at 95%. In addition, the outcome in the assay with Plasmodium berghei [7] was Active. The IC50 in the assay on Plasmodium berghei [2] is 0.014 µM. Besides, the EC50 was 0.41 µM in the assay on Aorta [10] and 30 µM in the assay on Aorta [11].
On to `C[C@H]1[C@@H](OC(=O)CCC(=O)OCO/N=[N+](\[O-])N2CCCC2)O[C@@H]2O[C@@]3(C)CC[C@H]4[C@H](C)CC[C@@H]1[C@@]24OO3`, for which, in the assay on Plasmodium berghei [6], the “inhibition (INH)” value is recorded as 95%. In addition, the result in the assay on Plasmodium berghei [7] was Active. In addition, in the assay with Plasmodium berghei [2], the 50% inhibitory concentration (IC50) was determined as 0.015 µM. Besides, the EC50 in the assay with Aorta [10] is 0.0036 µM; with Aorta [11] it was 0.14 µM.
The corresponding values for `C[C@H]1[C@@H](OCCN(C)Cc2no[n+]([O-])c2C#N)O[C@@H]2O[C@@]3(C)CC[C@H]4[C@H](C)CC[C@@H]1[C@@]24OO3` are 85%, “Active”, 0.018 µM, 0.023 µM and 0.25 µM.
In the case of `C[C@H]1[C@H](OC(=O)CCC(=O)O)O[C@@H]2O[C@@]3(C)CC[C@H]4[C@H](C)CC[C@@H]1[C@@]24OO3` [SODIUM ARESUNATE], 0.016 µM corresponded to half-maximal inhibition in the assay with Plasmodium berghei [2] (IC50). This lies in the double-digit nanomolar range.
